In ChEMBL document CHEMBL4396890, “Synthesis, Biological Evaluation, Structure-Activity Relationship, and Mechanism of Action Studies of Quinoline-Metronidazole Derivatives Against Experimental Visceral Leishmaniasis” (J Med Chem, 2019):
The source made the active and inactive calls. No cut-off for these calls is given here.

How the values were obtained:
[1] = tested on: Leishmania donovani; assay: Antileishmanial activity against Leishmania donovani MHOM/IN/80/Dd8 promastigotes harboring luciferase reporter gene at 25 uM after 48 hrs by Steady-Glo luminescence assay relative to control; assay type: functional; conditions: MHOM/IN/80/Dd8, 48 h
In short: (§1)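 Luciferase-expressing L. donovani Dd8 promastigotes were grown at 24 °C in M199 with 10% heat-inactivated FBS and G418 20 μg/mL. They were treated at varied concentrations for 24 and 48 h, and inhibition was read as relative luminescence units versus untreated control. IC50 was from dose–response; screening values are mean ± SD of at least three experiments in duplicate.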

[2] = tested on: Leishmania donovani; assay: Antileishmanial activity against Leishmania donovani MHOM/IN/80/Dd8 amastigotes harboring luciferase reporter gene infected in mouse J774 cells at 50 uM after 48 hrs by Giemsa staining-based microscopic assay relative to control; assay type: functional; conditions: MHOM/IN/80/Dd8, J774, 48 h
In short: (§2)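 Infection of J774 macrophages with L. donovani Dd8 promastigotes at a 1:8 cell:parasite ratio. Compounds were diluted 2-fold in RPMI over 3.125–100 μM final and applied for 48 h. Amastigote inhibition was read by luciferase (RLU) or by Giemsa count of amastigotes per 100 macrophages. IC50 was from dose–response; n = 3 independent experiments done in replicate.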

[3] = Half life in rat liver microsomes at 10 ug/ml preincubated for 5 mins followed by NADPH addition measured after 60 mins by UPLC analysis; assay type: ADME, Microsome
In short: (§3)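 Compound was incubated with rat liver microsomes, sampling % remaining up to 60 min. In vitro half-life and related parameters came from a plot of ln(% remaining) versus incubation time.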

[4] = tested on: Leishmania donovani; assay: Antileishmanial activity against Leishmania donovani MHOM/IN/80/Dd8 promastigotes harboring luciferase reporter gene after 48 hrs by Steady-Glo luminescence assay; assay type: functional, organism-based; conditions: for IC50: MHOM/IN/80/Dd8, 48 h; in short: as §1
[5] = tested on: Leishmania donovani; assay: Antileishmanial activity against Leishmania donovani MHOM/IN/80/Dd8 promastigotes infected in BALB/c mouse assessed as reduction in parasite load in liver at 50 mg/kg, ip administered once daily for 5 days measured 7 days post dose by giemsa staining-based assay relative to control; assay type: functional; set-up: scale not given: the % may be the effect or the level left
In short: (§4)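 Hamster-passaged strain was transformed to promastigotes. Stationary-phase cells (2 × 10^7 in 0.2 mL PBS) were injected into the tail vein of BALB/c mice. From day 15 post-infection, mice received compound ip in 8% DMSO in PBS for 5 consecutive days, 5 mice per group. Mice were killed day 7 post-treatment. Liver and spleen burden was read from Giemsa-stained stamp smears as LDU.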

[6] = tested on: Leishmania donovani; assay: Antileishmanial activity against Leishmania donovani MHOM/IN/80/Dd8 amastigotes harboring luciferase reporter gene infected in mouse J774 cells after 48 hrs by Giemsa staining-based microscopic assay; assay type: functional, organism-based; conditions: for IC50: MHOM/IN/80/Dd8, J774, 48 h; in short: as §2
[7] = Stability of the compound in simulated gastric fluid assessed as parent compound remaining measured after 2 hrs by UPLC analysis; assay type: ADME; conditions: read-out: Stability
In short: (§5)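 Compound incubated 2 h in simulated gastric fluid (pH 1.2) […] or in simulated intestinal fluid (pH 6.5) […]; the percentage of intact compound remaining was reported.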

[8] = Intrinsic clearance in rat liver microsomes at 10 ug/ml preincubated for 5 mins followed by NADPH addition measured after 60 mins by UPLC analysis; assay type: ADME, Microsome; conditions: read-out: CLH; in short: as §3
[9] = tested on: Leishmania donovani; assay: Antileishmanial activity against Leishmania donovani MHOM/IN/80/Dd8 amastigotes harboring luciferase reporter gene infected in mouse J774 cells at 100 uM after 48 hrs by Steady-Glo luminescence assay; assay type: functional, organism-based; in short: as §2
[10] = tested on: Leishmania donovani; assay: Antileishmanial activity against Leishmania donovani MHOM/IN/80/Dd8 promastigotes infected in ip dosed BALB/c mouse assessed as reduction in parasite load in liver administered once daily for 5 days measured 7 days post dose by giemsa staining-based assay; assay type: functional, organism-based; in short: as §4
[11] = Cytotoxicity against African green monkey Vero cells assessed as cell viability up to 100 uM measured after 48 hrs by MTT assay relative to control; assay type: cell-based; conditions: chlorocebus sabaeus, read-out: Activity
In short: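 Vero cells and J774 macrophages were exposed to 12.5−400 μM compound for 48 h. Viability was read by MTT. CC50 was derived from the curve. Mean ± SD, n = 3 experiments in replicate.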

[12] = tested on: Leishmania donovani; assay: Antileishmanial activity against Leishmania donovani MHOM/IN/80/Dd8 promastigotes harboring luciferase reporter gene at 100 uM after 48 hrs by MTT assay; assay type: functional, organism-based
In short: (§6)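 Luciferase-expressing L. donovani Dd8 promastigotes were grown at 24 °C in M199 with 10% heat-inactivated FBS and G418 20 μg/mL. They were exposed to a range of concentrations for 48 h, and viability was read by MTT absorbance as percent of untreated control. IC50 was from dose–response; n = 3 independent experiments done in replicate.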

[13] = tested on: Leishmania donovani; assay: Antileishmanial activity against Leishmania donovani MHOM/IN/80/Dd8 promastigotes infected in BALB/c mouse assessed as reduction in parasite load in spleen at 200 mg/kg, ip administered once daily for 5 days measured 7 days post dose by giemsa staining-based assay relative to control; assay type: functional; set-up: scale not given: the % may be the effect or the level left; in short: as §4
[14] = tested on: Leishmania donovani; assay: Antileishmanial activity against Leishmania donovani MHOM/IN/80/Dd8 promastigotes harboring luciferase reporter gene by MTT assay; assay type: functional, organism-based; conditions: TDE = time-dependent effect; in short: as §6
[15] = tested on: Leishmania donovani; assay: Antileishmanial activity against Leishmania donovani MHOM/IN/80/Dd8 amastigotes harboring luciferase reporter gene infected in mouse J774 cells at 50 uM after 48 hrs by Steady-Glo luminescence assay relative to control; assay type: functional; conditions: MHOM/IN/80/Dd8, J774, 48 h; in short: as §2
[16] = Toxicity in BALB/c mouse infected with Leishmania donovani MHOM/IN/80/Dd8 promastigotes assessed as death at 12.5 to 200 mg/kg, ip administered once daily for 5 days measured up to 7 days post dose; assay type: organism-based; conditions: in vivo
In short: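 BALB/c mice (20 ± 2 g) were infected by tail-vein injection of 2 × 10^7 stationary-phase promastigotes. At day 15 they received ip doses in 8% DMSO/PBS for 5 consecutive days and were killed at day 7 post-treatment. Survival, general health and body weight were monitored; 5 mice per group.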

[17] = tested on: Leishmania donovani; assay: Antileishmanial activity against Leishmania donovani MHOM/IN/80/Dd8 amastigotes harboring luciferase reporter gene infected in mouse J774 cells at 100 uM by Giemsa staining-based microscopic assay; assay type: functional, organism-based; in short: as §2
[18] = tested on: Leishmania donovani; assay: Antileishmanial activity against Leishmania donovani MHOM/IN/80/Dd8 promastigotes harboring luciferase reporter gene after 48 hrs by MTT assay relative to control; assay type: functional; in short: as §6
[19] = tested on: Leishmania donovani; assay: Antileishmanial activity against Leishmania donovani MHOM/IN/80/Dd8 promastigotes infected in BALB/c mouse assessed as reduction in parasite load in liver at 200 mg/kg, ip administered once daily for 5 days measured 7 days post dose by giemsa staining-based assay relative to control; assay type: functional; set-up: scale not given: the % may be the effect or the level left; in short: as §4
[20] = Stability of the compound in simulated intestinal fluid assessed as parent compound remaining measured after 2 hrs by UPLC analysis; assay type: ADME; conditions: read-out: Stability; in short: as §5
[21] = tested on: Leishmania donovani; assay: Antileishmanial activity against Leishmania donovani MHOM/IN/80/Dd8 amastigotes harboring luciferase reporter gene infected in mouse J774 cells by Giemsa staining-based microscopic assay; assay type: functional, organism-based; conditions: TDE = time-dependent effect; in short: as §2
[22] = tested on: Leishmania donovani; assay: Antileishmanial activity against Leishmania donovani MHOM/IN/80/Dd8 promastigotes infected in BALB/c mouse assessed as reduction in parasite load in spleen at 50 mg/kg, ip administered once daily for 5 days measured 7 days post dose by giemsa staining-based assay relative to control; assay type: functional; set-up: scale not given: the % may be the effect or the level left; in short: as §4
[23] = tested on: Leishmania donovani; assay: Antileishmanial activity against Leishmania donovani MHOM/IN/80/Dd8 amastigotes harboring luciferase reporter gene infected in mouse J774 cells after 48 hrs by Steady-Glo luminescence assay; assay type: functional, organism-based; conditions: for IC50: MHOM/IN/80/Dd8, J774, 48 h; in short: as §2

Row | Structure (SMILES) | inhibition at 25 µM [1] [%] | inhibition at 50 µM [2] [%] | half-life at 10 ug/ml [3] [h] | inhibition [4] | IC50 [4] [µM] | Activity [5] [%] | inhibition [6] | IC50 [6] [µM] | remaining at 2 h [7] [%] | microsomal CLint at 10 ug/ml [8] [µL/min/mg] | inhibition [9] | Activity [10] | viability at 48 h [11] [%] | inhibition [12] | Activity [13] [%] | inhibition [14] | inhibition at 50 µM [15] [%] | Activity [16] | inhibition [17] | Imax [18] [%] | further results
1 | Cc1cc(-c2cccc(OCCn3c([N+](=O)[O-])cnc3C)c2)nc2ccccc12 | 77.8 | > 93 | 2.18 | Dose-dependent effect | 9.54 | >50 | Dose-dependent effect | 9.09 | 84.7 | 10.7 | Active | Dose-dependent effect | > 86 | Active | 54.14 | Tde | 93.2 to 96 | Non-Toxic | Active | >93 | Activity [19]: 55.5%; remaining at 2 h [20]: 11.4%; inhibition [21]: Tde; Activity [22]: >50%; inhibition [23]: Dose-dependent effect; IC50 [23]: 9.81 µM
2 | Cc1cc(-c2ccc(OCCn3c([N+](=O)[O-])cnc3C)cc2)nc2ccccc12 | 85.8 | > 93 | 2.5 | Dose-dependent effect | 5.42 | >82.3 | Dose-dependent effect | 4.06 | 83.6 | 9.3 | Active | Dose-dependent effect | > 86 | Active | 82.2 | Tde | 93.8 to 96 | Non-Toxic | Active | >93 | Activity [19]: 82.7%; remaining at 2 h [20]: 43.6%; inhibition [21]: Tde; Activity [22]: >80.3%; inhibition [23]: Dose-dependent effect; IC50 [23]: 3.75 µM
